Published values from different studies.
IDE: Insulin-degrading enzyme (IDE, Homo sapiens, UniProt P14735)
P2RX7: P2X purinoceptor 7 (P2RX7, Homo sapiens, UniProt Q99572)

Structure (SMILES) | target | effect on | mode | method | IC50 [nM]
COC(=O)[C@H](Cc1c[nH]cn1)NC(=O)CN(CCc1c[nH]c2ccccc12)CC(=O)O | IDE | enzyme activity | inhibitor | fluorescence | 1200
O=C(O)[C@H](Cc1ccccc1)NC(=O)C1(c2ccccc2)CCN(S(=O)(=O)c2ccccc2)CC1 | Gag-Pol polyprotein, integrase (gag-pol, Human immunodeficiency virus 1, UniProt P12497) | enzyme activity | inhibitor | TR-FRET | 189000
NC(=O)NCCC[C@@H](NS(=O)(=O)c1ccc(OCc2cc(Br)cc(Br)c2)cc1)C(=O)NO | Interstitial collagenase (MMP1, Homo sapiens, UniProt P03956) | enzyme activity | inhibitor | fluorescence | > 500000
COC(=O)[C@H](Cc1c[nH]cn1)NC(=O)CN(CC(=O)O)Cc1ccc(F)cc1 | IDE | enzyme activity | inhibitor | fluorescence | 2500
CCC[C@H](NC(=O)C1CN(C)C1)c1ncc(-c2cc3ccccc3nc2OC)[nH]1 | Histone deacetylase 3 (HDAC3, Homo sapiens, UniProt O15379) | enzyme activity | inhibitor | fluorescence | 160
Cc1cnc(-c2ccc(-c3ccc(NC(=O)Nc4c(F)cc(F)cc4F)cc3F)c3c2C(=O)NC3)[nH]1 | TRAF2 and NCK-interacting protein kinase (TNIK, Homo sapiens, UniProt Q9UKE5) | enzyme activity | inhibitor |  | 4.1
CC[C@H](C)[C@H](NC(C)=O)C(=O)N[C@@H](CCC(=O)O)C(=O)N[C@H](C(=O)N[C@H](C=O)CC(=O)O)[C@@H](C)O | Caspase-1 (CASP1, Homo sapiens, UniProt P29466) | enzyme activity | inhibitor |  | 17.3
Cc1cc(Oc2ccc(NC(=O)c3cc(-c4cccs4)no3)cc2)c2nncn2n1 | Hepatocyte growth factor receptor (MET, Homo sapiens, UniProt P08581) | enzyme activity | inhibitor | mobility shift | 880
Nc1ncnc2c1c(COc1cccc(Cl)c1)nn2C1CCOCC1 | TGF-beta receptor type-1 (TGFBR1, Homo sapiens, UniProt P36897) | cell-free assay |  | TR-FRET | 820
O=C(Nc1ccccc1OS(=O)(=O)c1ccc(F)cc1)c1ccc2ncccc2c1 | P2RX7 | calcium signal | antagonist |  | 624
O=C(O)CN(CC(=O)N[C@@H](Cc1c[nH]cn1)C(=O)NCc1ccccc1)Cc1ccccc1 | IDE | enzyme activity | inhibitor | fluorescence | 1400
CCn1ncc2c1-c1cnc(N)c(c1)O[C@H](C)c1cc(F)ccc1-c1nn(C)nc1C2 | Macrophage colony-stimulating factor 1 receptor (CSF1R, Homo sapiens, UniProt P07333) | enzyme activity | inhibitor | radiometric | 489
O=C(O)CC1=C/C(=C\c2cccc(-c3ccc(F)cc3)n2)c2ccc(F)cc21 | Prostaglandin G/H synthase 2 (Ptgs2, Mus musculus, UniProt Q05769) | enzyme activity | inhibitor |  | 670
CNCCCC(c1ccccc1)(c1ccccc1)c1ccccc1 | Kinesin-like protein KIF11 (KIF11, Homo sapiens, UniProt P52732) | ATPase activity | inhibitor |  | 386
COC(=O)CN(CC(=O)N[C@@H](Cc1c[nH]cn1)C(=O)OC)Cc1ccccc1 | IDE | enzyme activity | inhibitor | fluorescence | > 100000
O=C(Nc1ccccc1OS(=O)(=O)c1cccs1)c1ccc2ncccc2c1 | P2RX7 | calcium signal | antagonist |  | 2480
CNC(=O)c1cc2c(Oc3ccc(NC(=O)C4(C(=O)Nc5ccc(F)cc5)CC4)cc3)ccnc2cc1OC | Hepatocyte growth factor receptor (MET, Homo sapiens, UniProt P08581, Y1230D) | enzyme activity | inhibitor | radiometric | 9
COC(=O)[C@H](CCCNC(=N)N)NC(=O)CN(CC(=O)O)Cc1ccccc1 | IDE | enzyme activity | inhibitor | fluorescence | 36300
CN1CCN(c2ccc(Nc3ncc4cc(C#N)c(=O)n(C5CCCC5)c4n3)cc2)CC1 | Serine/threonine-protein kinase 4 (STK4, Homo sapiens, UniProt Q13043) | enzyme activity | inhibitor |  | 7070
